Compound activity deposited in PubChem BioAssay by The Scripps Research Institute Molecular Screening Center.
An excerpt weighted towards active compounds, which were near 1.1% of everything screened.
proCasp7 act: procaspase-7 activators, primary screen, counter-screen for procaspase-3 activator project, biochemical, absorbance, HTS, human | Caspase-7 (Homo sapiens), P55210 | recombinant procaspase-7, Ac-DEVD-pNA absorbance 405 nm; D23A/D198A/D206A triple mutant, cannot self-cleave; scale: DMSO 0, 5 µM enzyme 100 | activation, % at 8.5 µM | actives 0.093% (n = 330,000);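 active means percent activation above the screen-wide mean plus 3 SD, cut at about 25% in these data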
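Test system: Procaspase-7 triple mutant (PC-7 D3A). Also added: Ac-DEVD-pNA substrate, 400 µM as added. Schedule: 1 h enzyme–compound preincubation and 2 h substrate reaction, both 25 °C. Signal: p-Nitroaniline absorbance at 405 nm, read at 0 and 120 min. Control set: low DMSO alone, high DMSO plus 5 µM PC-7.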
LYPLA2 counter: LYPLA2 inhibitors, primary screen, counter-screen for PME1 inhibitor project, biochemical, fluorescence polarization, FP-Rh probe ABPP; recombinant LYPLA2; inhibition, % at 5.9 µM; actives 0.38% (n = 320,000); AID 2177, 2009;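 active means inhibition above the screen-wide mean plus 3 SD, limit set per campaign, cut at about 26% in these data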;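 further: 0% = LYPLA2 with DMSO and 100% = wells lacking LYPLA2 enzyme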
Target sequence (O95372 whole entry, looked up): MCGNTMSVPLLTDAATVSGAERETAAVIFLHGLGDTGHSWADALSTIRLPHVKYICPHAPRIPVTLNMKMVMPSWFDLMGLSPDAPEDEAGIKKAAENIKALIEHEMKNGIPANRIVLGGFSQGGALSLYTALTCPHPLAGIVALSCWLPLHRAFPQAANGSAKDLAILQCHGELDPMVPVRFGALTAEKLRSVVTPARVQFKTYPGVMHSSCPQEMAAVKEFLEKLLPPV
procasp3 activ: activators of human procaspase-3 D3A mutant, primary screen, biochemical, absorbance, PC-3 D3A mutant, single concentration; recombinant procaspase-3 D3A, Ac-DEVD-pNA absorbance 405 nm; Caspase-3 (Homo sapiens), P42574; activation, % at 8.5 µM; actives 0.11% (n = 330,000);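 active means activation above the mean of all tested compounds plus 3 SD, cut at about 21% in these data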;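 further: 0% = DMSO alone and 100% = DMSO wells spiked with extra 5 µM PC-3 D3A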
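Evaluation: percent activation relative to control range; Material: Procaspase-3 D3A mutant, all three cleavage aspartates alanine; Compound: single dose, 8.5 µM nominal compound, 0.8% DMSO; Replication: one well per compound; Signal: absorbance at 405 nm, 0 and 120 min; Schedule: 1 h preincubation plus 2 h reaction at 25 °C.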
PREPL inhibitor: PREPL enzyme inhibitors, primary screen, biochemical, fluorescence polarization; Prolyl endopeptidase-like (Homo sapiens), Q4J6C6; recombinant PREPL, fluorescence polarization activity-based probe; inhibition, % at 5.96 µM; actives 0.68% (n = 320,000); AID 2751, 2010; in the data active means inhibition above about 43%;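 further: 0% = enzyme with DMSO and 100% = wells lacking enzyme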
LYPLA1 counter: LYPLA1 inhibitors, primary screen, counter-screen for PME1 inhibitor project, biochemical, fluorescence polarization, FP-Rh probe ABPP; Acyl-protein thioesterase 1 (Homo sapiens), O75608; actives 0.16% (n = 320,000); recombinant LYPLA1; inhibition, % at 5.9 µM; AID 2174, 2009;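 active means inhibition above the mean of all tested compounds plus 3 SD, set per campaign, cut at about 14% in these data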;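 further: inhibitors block serine hydrolase probe labeling of LYPLA1 so polarization falls; 0% = enzyme with DMSO and 100% = wells lacking LYPLA1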
Target sequence (O75608 whole entry, looked up): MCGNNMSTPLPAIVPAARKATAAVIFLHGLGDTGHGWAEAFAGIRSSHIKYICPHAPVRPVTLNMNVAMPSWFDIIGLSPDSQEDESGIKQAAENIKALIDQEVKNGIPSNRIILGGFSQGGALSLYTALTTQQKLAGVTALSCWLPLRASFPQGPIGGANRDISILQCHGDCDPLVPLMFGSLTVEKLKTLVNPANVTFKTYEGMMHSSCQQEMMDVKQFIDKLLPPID
PC3 dual counter: procaspase-3 activators, counter-screen for dual procaspase-3/7 activator project, biochemical, absorbance, PC-3 D3A mutant, human. shares compounds with proCasp7 act. recombinant PC-3 D3A, Ac-DEVD-pNA absorbance 405 nm; aspartates 9, 28, 175 changed to alanine; 100% = enzyme control. activation, % at 8.5 µM. 290 tested, under 10 active. AID 493114, 2011;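 active means mean percent activation across triplicates above a set limit taken from the earlier primary procaspase-3 screen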;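 further: 0% = DMSO wells and 100% = DMSO wells with 5 µM added PC-3 D3A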
PC7 dual conf: activation of procaspase-7 enzyme – biochemical, absorbance, human, dual procaspase-3/-7 activator project, confirmation; shares compounds with proCasp7 act; recombinant procaspase-7, Ac-DEVD-pNA absorbance 405 nm; D23A/D198A/D206A mutant that cannot self-cleave; activation, % at 8.5 µM; 290 tested, under 10 active; AID 493115, 2011;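 active means mean activation above a set limit carried over from the earlier primary screen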;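 further: 0% = DMSO only and 100% = DMSO with added 5 µM PC-7 enzyme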
Numbers without * were called inactive; . = no result shown.

SMILES	proCasp7 act	LYPLA2 counter	procasp3 activ	PREPL inhibitor	LYPLA1 counter	PC3 dual counter	PC7 dual conf
O=S(=O)(c1ccc(N2CCC(c3ccc(Cl)cc3)=N2)cc1)N(CCO)CCO	5	12	6	35	9	.	.
COc1ccc2c(c1OC)C(=O)OC2CC(=O)c1ccc(N(C)C)cc1 (stereo not drawn)	41*	6	44*	2	0	41*	30*
CC(=O)Nc1ccc(C2=NN(c3ccccc3)C(c3cccs3)C2)cc1 (stereo not drawn)	126*	0	157*	2	-3	-31	-35
COc1ccc(-n2c(N)c(C(=O)NCc3ccco3)c3nc4ccccc4nc32)cc1	44*	-7	-5	9	-6	-30	-37
N#C/C(=C\c1ccc(O)c(O)c1)C(=O)Nc1cccc2ncccc12	-6	-9	-5	29	-14	.	.
COc1ccc(C(CNC(=O)COc2c(C)cc(C)cc2C)N2CCOCC2)cc1 (stereo not drawn)	2	6	-3	10	-3	.	.
N#Cc1c(N)nc2c(c1-c1ccc3c(c1)OCO3)CCc1ccccc1-2	30*	-4	16	35	-15	-30	-34
Cc1ccc(NC(=O)COc2cccc(Oc3ccccc3)c2)cc1S(=O)(=O)N1CCOCC1	1	-35	-1	-3	-19	.	.
C[C@H](CO)N1C[C@H](C)[C@@H](CN(C)C(=O)Nc2ccc3c(c2)OCO3)Oc2c(NS(=O)(=O)c3ccc(F)cc3)cccc2C1=O	-7	.	-3	22	.	.	.
CC1CCN(C(=O)c2[nH]cnc2C(=O)Nc2ccon2)CC1	5	6	6	1	1	.	.
Cc1ccccc1NC(=O)CN1C(=O)C2C3CC(C(Br)C3Br)C2C1=O (stereo not drawn)	-14	4	-7	10	-6	.	.
CCCCCCNC1=NCCS1	4	0	2	10	-1	.	.
COc1ccc(-c2nc3ccccc3nc2-c2ccc(OC)cc2)cc1	33*	-3	32*	-6	-5	-30	-36
Cc1c(Cc2ccccc2)c(=O)oc2cc(O)cc(O)c12	26*	0	21	4	-3	-28	-34
Cc1ccc(OCC(=O)N/N=C/c2cc([N+](=O)[O-])ccc2N2CCCCC2)cc1	13	5	0	2	4	.	.
c1ccc(CSc2nc3ccccc3[nH]2)cc1	-2	-7	7	1	-1	.	.
C[C@@H]1CN(C(=O)c2ccc(OC3CCN(S(=O)(=O)N(C)C)CC3)cc2)C[C@H](C)O1	0	0	2	7	1	.	.
COc1c2ccccc2c(OC)c2ccccc12	63*	-4	81*	-2	-2	-30	-34
COc1cccc2cc(-c3nc(-c4cccs4)cs3)c(=O)oc12	65*	2	17	2	-2	13	4
O=C(C1=NN(c2ccccc2)C2C(=O)N(c3ccccc3)C(=O)C12)c1ccccc1 (stereo not drawn)	41*	3	26*	13	-2	40*	27*
O=c1c2c3c(sc2nc(NCCO)n1Cc1ccco1)CCCCC3	1	3	-7	4	4	.	.
COC(=O)c1cc(C(=O)OCC(=O)c2ccc[nH]2)cc([N+](=O)[O-])c1	11	6	3	10	-3	.	.
C[C@@H]1C(c2cccc(Cl)c2)=NN(c2ccccc2)[C@H]1C(=O)N1CCOC1=O	30*	.	7	.	.	-30	-36
O=C(NN1CCOCC1)c1sc2cccc(F)c2c1Cl	2	2	4	0	3	.	.
COC(=O)C1=C(C)NC(C)=C(C(=O)OC)C1c1ccc(OC(=O)c2oc3ccccc3c2C)c(OC)c1	81*	-16	35*	-4	-7	4	5
SMILES	proCasp7 act	LYPLA2 counter	procasp3 activ	PREPL inhibitor	LYPLA1 counter	PC3 dual counter	PC7 dual conf
COc1ccc(/C=N/NC(=O)c2sc3nc(C)cc(C)c3c2N)cc1	49*	1	19	2	0	-28	-35
COc1ccc(OC)c(/C=C/C(=O)N2CCN(S(=O)(=O)c3ccc(C)cc3C)CC2)c1	32*	0	9	22	-4	1	-3
CCOC(=O)N1CCN(C(=O)CCN2C(=O)/C(=C\c3cccc(OC)c3)SC2=S)CC1	-5	4	-4	16	-1	.	.
O=C(NCC1CCCO1)c1sc(=S)n2c1[nH]c(=O)c1ccc(C(=O)N3CCCCC3)cc12 (stereo not drawn)	-10	14	1	23	4	.	.
Cc1nc(C(=O)NC2CC2)sc1C1(C)CC(c2cccc([N+](=O)[O-])c2)=NO1 (stereo not drawn)	1	22	-8	11	1	.	.
COc1cc(-n2c(N)c(C(=O)NCc3ccco3)c3nc4ccccc4nc32)cc(OC)c1OC	43*	-1	2	5	-3	-28	-36
C#CCOCCOCCOCCNc1nc(N2CCN(C(=O)CCCCCCCCCCNC(=O)[C@H](CCCCN)n3cc(CCCC(=O)O)nn3)CC2)nc(N2CCN(C(=O)CCCCCCCCCCNC(=O)[C@H](CCCCN)n3cc(CCCC(=O)O)nn3)CC2)n1	0	-1	-1	12	-3	.	.
C[C@@H]1CN([C@@H](C)CO)C(=O)c2cc(NC(=O)Nc3ccc4c(c3)OCO4)ccc2O[C@H]1CN(C)S(=O)(=O)c1ccc(F)cc1	-11	.	-9	38	.	.	.
CCOC(=O)CCc1c(C)nc(SCC(=O)O)c(C#N)c1C	-17	-4	-9	-1	-6	.	.
Cc1ccc2nc(-c3ccc(NS(=O)(=O)c4ccccc4)cc3)sc2c1	52*	-4	23*	-5	-2	4	3
